Experimental data as given in ChEMBL document CHEMBL4000145, “Discovery and Optimization of a Porcupine Inhibitor” (J Med Chem, 2015).
Converted amounts (≈) assume the structure as drawn. The source made the active and inactive calls. The rule behind the calls is not given here.

Assays:
[1] = molecular target: T1, Protein-serine O-palmitoleoyltransferase porcupine (Homo sapiens) (UniProt Q9H237); assay: Inhibition of PORCN-mediated V5-tagged Wnt3A palmitoylation in human HeLa cells at 100 nM measured after over night incubation by Western blot analysis; type: cell-based
T1 sequence (whole entry): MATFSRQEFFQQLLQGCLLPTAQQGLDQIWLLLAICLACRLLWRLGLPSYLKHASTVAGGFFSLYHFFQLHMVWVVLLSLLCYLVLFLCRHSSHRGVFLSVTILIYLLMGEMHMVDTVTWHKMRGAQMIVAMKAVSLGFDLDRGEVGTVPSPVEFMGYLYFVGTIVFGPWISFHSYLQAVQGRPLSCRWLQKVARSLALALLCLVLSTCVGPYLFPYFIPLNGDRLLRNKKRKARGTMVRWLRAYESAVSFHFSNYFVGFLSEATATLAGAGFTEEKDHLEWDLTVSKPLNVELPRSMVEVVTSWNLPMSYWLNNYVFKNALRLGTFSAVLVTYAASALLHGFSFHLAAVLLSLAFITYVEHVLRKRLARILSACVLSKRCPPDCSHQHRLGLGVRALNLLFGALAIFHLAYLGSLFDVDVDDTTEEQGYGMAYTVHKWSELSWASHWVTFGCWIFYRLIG
Procedure, shortened: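 HeLa cells seeded 3 × 10⁶ per 10 cm dish, overnight at 37 °C, then transfected with 5 μg pcDNA3.2/V5-Wnt3a. After 6 h, washed and given 100 μM ω-alkynyl palmitate in medium with 5% fatty-acid-free BSA plus compound (100 nM) or DMSO, overnight at 37 °C. From 600 μg lysate, V5-Wnt3a was immunoprecipitated and click-reacted with biotin azide. Blot read-outs: anti-V5/anti-mouse Dylight 680 for total, streptavidin-Dylight 800 for acylated.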

[2] = Intrinsic clearance in mouse liver microsomes; type: ADME, microsome; conditions: read-out: CLH
[3] = molecular target: T2, Protein-serine O-palmitoleoyltransferase porcupine (Homo sapiens, UniProt Q9H237); assay: Inhibition of porcupine (unknown origin) expressed in HEK293-STF3A cells assessed as inhibition of Wnt signaling by measuring decrease in beta-catenin-mediated transcriptional activity after 24 hrs by Steady-Glo luciferase assay; type: cell-based
T2 sequence (Q9H237 whole entry): T1 sequence (whole entry)
Procedure, shortened: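 HEK293-STF3A cells, 2 × 10⁴ per well, incubated overnight at 37 °C. Serially diluted compound added at final 50 μM to 1.5 nM. After 1 day, Steady-Glo luciferase added for 10 min at room temperature and luminescence read. IC50 derived from the dilution series.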

[4] = Oral bioavailability in mouse; type: ADME, organism-based; conditions: in vivo
[5] = Cytotoxicity against HEK293 cells assessed as cell viability after 1 day by CellTiter-Glo luminescent assay; conditions: human
[6] = Permeability of the compound at pH 7.4 by PAMPA assay; type: physicochemical; conditions: read-out: permeability
[7] = Thermodynamic solubility of the compound at pH 7.4; type: physicochemical; conditions: buffer, read-out: Therm_solubility
Procedure, shortened: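 Compound at 500 μM from DMSO stock in pH 7.4 buffer, 1.0% DMSO. Incubated 18 h, then vacuum filtered. Filtrate mixed 1:1 with 1-propanol and quantified by UV spectroscopy.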

HEK293 = assay: Inhibition of beta-catenin-mediated transcriptional activity in Wnt3A knock out HEK293-STF cells preincubated for 4 hrs followed by Wnt-3A conditioned medium addition measured after 24 hrs by Steady-Glo luciferase assay; conditions: Homo sapiens
Cytochrome P450 3A4 = Cytochrome P450 3A4 (Homo sapiens, UniProt P08684); assay: Inhibition of CYP3A4 (unknown origin)
Cytochrome P450 2D6 = Cytochrome P450 2D6 (Homo sapiens, UniProt P10635); assay: Inhibition of CYP2D6 (unknown origin)
[8] = AUC (0 to last) in mouse at 5 mg/kg, po; type: ADME, organism-based; set-up: dose 5 mg/kg, time 0 - last, route oral; conditions: in vivo
[9] = Oral bioavailability in mouse at 5 mg/kg; type: ADME, organism-based; conditions: in vivo
Mus musculus [10] = assay: Antitumor activity in Balb/c mouse MMTV-Wnt1 model assessed as tumor growth inhibition at 1 mg/kg administered once daily for 14 days via oral gavage relative to vehicle treated control; type: functional; conditions: 336 h, read-out: TGI
Procedure, shortened: (§1)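 Orthotopic MMTV-Wnt1 tumor fragments implanted in mammary fat pads of Balb/c nude mice. Dosing began 14 days later (day 1), with 10 mice per group and mean tumor volume 103–107 mm³. Oral gavage once daily for 14 days at 10 mL/kg in 50% PEG 400/deionized water. Doses were 1, 3 or 10 mg/kg. Caliper volumes gave %TGI versus vehicle at day 14. Statistics by one-way ANOVA with Dunnett's test.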

[11] = Cmax in mouse at 5 mg/kg, po; type: ADME, organism-based; set-up: dose 5 mg/kg, route oral; conditions: in vivo
Mus musculus [12] = assay: Antitumor activity in Balb/c mouse MMTV-Wnt1 model assessed as tumor growth inhibition administered once daily for 14 days via oral gavage; type: functional; procedure, shortened: as §1
Mus musculus [13] = assay: Antitumor activity in Balb/c mouse MMTV-Wnt1 model assessed as tumor growth inhibition at 10 mg/kg administered once daily for 14 days via oral gavage relative to vehicle treated control; type: functional; conditions: 336 h, read-out: TGI; procedure, shortened: as §1
[14] = molecular target: T3, Protein-serine O-palmitoleoyltransferase porcupine (Mus musculus) (UniProt Q9JJJ7); conditions: 0.2 to 625 nM
T3 sequence (whole entry): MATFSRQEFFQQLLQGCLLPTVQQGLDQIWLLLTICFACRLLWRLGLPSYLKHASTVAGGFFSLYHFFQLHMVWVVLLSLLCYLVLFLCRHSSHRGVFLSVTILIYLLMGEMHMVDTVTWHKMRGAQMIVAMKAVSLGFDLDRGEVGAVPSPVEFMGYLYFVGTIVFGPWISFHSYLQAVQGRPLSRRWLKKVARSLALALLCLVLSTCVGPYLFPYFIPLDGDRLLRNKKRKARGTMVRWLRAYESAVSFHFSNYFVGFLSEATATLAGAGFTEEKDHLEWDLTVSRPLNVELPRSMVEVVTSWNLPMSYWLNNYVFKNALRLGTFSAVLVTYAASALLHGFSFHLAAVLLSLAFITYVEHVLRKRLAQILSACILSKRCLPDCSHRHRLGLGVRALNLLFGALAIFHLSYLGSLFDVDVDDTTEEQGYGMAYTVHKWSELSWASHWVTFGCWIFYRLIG

HT-1080 = assay: Inhibition of luciferase expression in human HT1080 cells after 24 hrs; type: functional, cell-based
Procedure, shortened: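 HT1080 cells seeded at 150 000 per well a day before transfection. Transfected with control or murine PORCN plasmid (100 ng) plus Wnt/β-catenin reporter (550 ng) and Wnt3a (50 ng). Treated with serial dilutions from 625 to 0.2 nM at 0.1% DMSO final. Luciferase measured in lysate 24 h post-transfection.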

Mus musculus [15] = assay: Antitumor activity in Balb/c mouse MMTV-Wnt1 model assessed as tumor growth inhibition at 3 mg/kg administered once daily for 14 days via oral gavage relative to vehicle treated control; type: functional; conditions: 336 h, read-out: TGI; procedure, shortened: as §1
[16] = Half life in mouse at 1 mg/kg, iv; type: ADME, organism-based; conditions: in vivo

Cytochrome P450 2D6, sequence (P10635 whole entry): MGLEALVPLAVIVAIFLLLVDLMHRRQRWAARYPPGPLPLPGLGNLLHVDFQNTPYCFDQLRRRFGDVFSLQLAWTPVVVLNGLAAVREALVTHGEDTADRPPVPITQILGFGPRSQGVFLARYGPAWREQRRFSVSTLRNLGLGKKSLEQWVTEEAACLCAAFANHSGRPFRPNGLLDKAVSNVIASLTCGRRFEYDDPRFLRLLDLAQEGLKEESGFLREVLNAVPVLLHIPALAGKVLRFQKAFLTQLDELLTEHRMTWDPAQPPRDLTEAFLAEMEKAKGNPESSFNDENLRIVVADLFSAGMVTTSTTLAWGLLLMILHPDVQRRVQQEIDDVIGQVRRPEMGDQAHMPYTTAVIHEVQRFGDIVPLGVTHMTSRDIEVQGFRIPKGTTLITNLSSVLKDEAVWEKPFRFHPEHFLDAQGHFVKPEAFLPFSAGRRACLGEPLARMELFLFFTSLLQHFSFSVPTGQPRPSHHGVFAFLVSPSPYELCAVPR
Cytochrome P450 3A4, sequence (P08684 whole entry): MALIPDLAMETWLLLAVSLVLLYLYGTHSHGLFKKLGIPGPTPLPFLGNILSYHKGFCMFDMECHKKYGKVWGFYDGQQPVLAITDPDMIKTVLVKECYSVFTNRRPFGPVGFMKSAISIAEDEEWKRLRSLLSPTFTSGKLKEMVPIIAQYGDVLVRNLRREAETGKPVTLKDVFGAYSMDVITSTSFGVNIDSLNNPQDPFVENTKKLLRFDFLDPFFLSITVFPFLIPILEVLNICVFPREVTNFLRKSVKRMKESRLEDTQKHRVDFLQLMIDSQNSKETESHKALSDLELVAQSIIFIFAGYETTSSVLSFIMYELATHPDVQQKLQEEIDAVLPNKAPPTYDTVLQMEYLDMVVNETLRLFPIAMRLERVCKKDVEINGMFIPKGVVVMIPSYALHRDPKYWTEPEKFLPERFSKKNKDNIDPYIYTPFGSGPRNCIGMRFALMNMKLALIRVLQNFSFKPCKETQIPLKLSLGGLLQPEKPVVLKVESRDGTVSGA

SMILES	microsomal CLint [2]	IC50 [3]	IC50 (Cytochrome P450 3A4)	IC50 (Cytochrome P450 2D6)	further results
C[C@@H](Oc1ccc(-n2ccnc2)cc1)C(=O)Nc1ccc(-c2ccccc2)cc1	63 µL/min/mg	130 nM			inhibition [1]: Active
O=C(CNc1ccc(-n2ccnc2)cc1)Nc1ccc(-c2ccccc2)cc1	11 µL/min/mg	30 nM			
O=C(COc1ccc(-n2ccnc2)cc1)Nc1ccc(-c2ccccc2)cc1	37 µL/min/mg	15 to 19 nM			bioavailability [4]: < 1%; CC50 at 24 h [5]: > 50000 nM; Papp [6]: < 1 ×10⁻⁶ cm/s; solubility thermodynamic [7]: < 1 µg/mL; IC50 (HEK293): > 30000 nM; inhibition [1]: Active
C[C@H](Oc1ccc(-n2ccnc2)cc1)C(=O)Nc1ccc(-c2ccccc2)cc1	85 µL/min/mg	7 nM			
Cc1nccn1-c1ccc(OCC(=O)Nc2ccc(-c3ccccc3)cc2)cc1		2 nM	5200 nM	1900 nM	
C[C@H](Nc1ccc(-n2ccnc2)cc1)C(=O)Nc1ccc(-c2ccccc2)cn1	3.5 µL/min/mg	5 nM			
O=C(COc1ccc(-c2ccn[nH]2)cc1)Nc1ccc(-c2ccccc2)cc1		> 50000 nM			
Cn1nccc1-c1ccc(OCC(=O)Nc2ccc(-c3ccccc3)cc2)cc1		4 nM	> 20000 nM	> 20000 nM	
C[C@@H](Nc1ccc(-n2ccnc2)cc1)C(=O)Nc1ccc(-c2ccccc2)cn1	12 µL/min/mg	689 nM			
O=C(COc1ccc(-n2cccc2)cc1)Nc1ccc(-c2ccccc2)cc1		> 50000 nM			
O=C(COc1ccc(-c2cnco2)cc1)Nc1ccc(-c2ccccc2)cc1		42 nM	> 20000 nM	> 20000 nM	
O=C(Nc1ccc(-c2ccccc2)cc1)[C@@H]1CCCN1c1ccc(-n2ccnc2)cc1	18 µL/min/mg	40 nM			
C[C@H](Nc1ccc(-c2ccnn2C)nc1)C(=O)Nc1ccc(-c2cccnc2)nc1	8 µL/min/mg	10 nM	> 20000 nM	3300 nM	Papp [6]: 26.8 ×10⁻⁶ cm/s; solubility thermodynamic [7]: 102 µg/mL (≈ 255 µM)
O=C(Nc1ccc(-c2ccccc2)cc1)[C@H]1CCCN1c1ccc(-n2ccnc2)cc1		33000 nM			
C[C@H](Nc1ccc(-c2ccnn2C)nc1)C(=O)Nc1ccc(-c2cccnc2)cn1	8 µL/min/mg	1 nM	> 20000 nM	8000 nM	AUC(0-t) [8]: 12300 ng·h/mL; bioavailability [9]: 106%; inhibition in vivo at 1 mg/kg (Mus musculus [10]): 50%; Cmax [11]: 4270 ng/mL; Papp [6]: 50.6 ×10⁻⁶ cm/s; TGI (Mus musculus [12]): Dose-dependent effect; inhibition in vivo at 10 mg/kg (Mus musculus [13]): 91%; inhibition [14]: Active; solubility thermodynamic [7]: 72.5 µg/mL (≈ 181 µM); inhibition (HT-1080): Dose-dependent effect; inhibition in vivo at 3 mg/kg (Mus musculus [15]): 71%; inhibition [1]: Active; half-life [16]: 1.9 h
C[C@H](Nc1ccc(-c2ccnn2C)nc1)C(=O)Nc1ccc(-c2ccccc2)cn1	8 µL/min/mg	1 nM	> 20000 nM	> 20000 nM	Papp [6]: 113 ×10⁻⁶ cm/s; solubility thermodynamic [7]: 4 µg/mL (≈ 10 µM)
